Measured values published in ChEMBL document CHEMBL6134787, “Fexinidazole optimization: enhancing anti-leishmanial profile, metabolic stability and hERG safety” (RSC Med Chem, 2024).
pIC50: −log10 of the molar value. Activity calls are given as the source filed them. The rule behind the calls is not given here.

system: not listed separately; assay: Metabolic stability in rat liver S9 fraction assessed as compound remaining at 20 uM measured after 32 mins in presence of NADP and GSH by HPLC analysis; assay type: ADME, subcellular; conditions: read-out: Stability
In short: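 Rat liver S9 (final 4 mg/mL) in 50 mM phosphate pH 7.4 with NADPH-regenerating system (0.3 mM NADP+, 5.3 mM glucose-6-phosphate, G6PDH), 10 mM MgCl2 and 5 mM EDTA. Pre-warmed 10 min at 37 °C, then 20 μM compound and 5.5 μM GSH added. Samples taken at 0, 16 and 32 min were quenched in ice-cold acetonitrile. HPLC (254/280 nm) peak area was expressed relative to 0 min.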

Compound | remaining at 32 min, 20 µM
CSc1ccc(OCc2nccn2C)cc1 | 100%
Cn1c([N+](=O)[O-])cnc1COc1ccc(S(C)(=O)=O)cc1 [FEXINIDAZOLE SULFONE] | 100%

system: not listed separately; assay: Hepatotoxicity against mouse TAMH cells assessed as cell viability at 125 uM incubated for 48 hrs by MTT assay; assay type: toxicity, cell-based; conditions: not given
In short: (§1)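 TAMH mouse liver cells in FCS-free DMEM/F12 with 5% PANEXIN NTA, 10 mM nicotinamide and gentamicin. Seeded at 20 000/well and attached 24 h at 37 °C, 5% CO2. DMSO-diluted compounds were applied for 24 or 48 h. MTT was added for 4 h, formazan dissolved in DMSO and A570 read. Viability was background-corrected and expressed relative to DMSO controls; mean ± SD, ≥3 experiments.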

Compound | Activity
Cn1c([N+](=O)[O-])cnc1COc1ccc(S(C)(=O)=O)cc1 [FEXINIDAZOLE SULFONE] | Non-toxic

system: not listed separately; assay: Metabolic stability in rat liver microsome assessed as compound remaining at 20 uM measured after 32 mins in presence of NADP and GSH by HPLC analysis; assay type: ADME; conditions: liver microsomes, read-out: Stability
In short: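 Rat liver microsomes (final 2 mg/mL) in 50 mM phosphate pH 7.4 with 0.3 mM NADP+, 5.3 mM glucose-6-phosphate, G6PDH, 10 mM MgCl2 and 5 mM EDTA. 20 μM compound added at 37 °C. Aliquots at 0, 16 and 32 min were quenched in ice-cold acetonitrile and centrifuged. HPLC peak area at 254/280 nm was expressed relative to 0 min.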

Compound | remaining at 32 min, 20 µM
CSc1ccc(OCc2nccn2C)cc1 | 100%
Cn1c([N+](=O)[O-])cnc1COc1ccc(S(C)(=O)=O)cc1 [FEXINIDAZOLE SULFONE] | 100%

system: Leishmania donovani; assay: Antileishmanial activity against miltefosine resistant Leishmania donovani HU3MILR40 promastigotes […] assessed as inhibition of parasite growth incubated for 72 hrs by automatic microtiter plate reader analysis; assay type: functional, organism-based; conditions: not given
In short: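 Promastigote (free parasite) assay: Schneider's Drosophila medium with 4 mM glutamine, 25 μg mL−1 gentamicin, 10% heat-inactivated FBS, pH 6.9, 27 °C. 1.5 × 10^5 promastigotes per well exposed to a concentration series for 72 h at 27 °C.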

Compound | pIC50
CCCCCCCCCCCCCCCCOP(=O)([O-])OCC[N+](C)(C)C [MILTEFOSINE] | < 4.40
CSc1ccc(OCc2nccn2C)cc1 | < 4.70
Cn1c([N+](=O)[O-])cnc1COc1ccc(S(C)(=O)=O)cc1 [FEXINIDAZOLE SULFONE] | 5.25

system: Leishmania braziliensis; assay: Antileishmanial activity against wild type Leishmania braziliensis UA847 amastigotes infected in mouse peritoneal macrophage assessed as inhibition of parasite growth incubated for 72 hrs by giemsa staining based analysis; assay type: functional, organism-based; conditions: not given
In short: (§2)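 Mouse peritoneal macrophages (1 × 10^5/well on coverslips, DMEM + 10% heat-inactivated FBS, penicillin/streptomycin) adhered overnight at 37 °C, 5% CO2. They were infected overnight with late-log promastigotes at a 20:1 parasite:macrophage ratio. Cells were then treated with compound for 72 h at 37 °C and Giemsa-stained. Amastigotes per 100 macrophages were counted to derive IC50; mean ± SD of 3–4 independent experiments.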

Compound | pIC50
CCCCCCCCCCCCCCCCOP(=O)([O-])OCC[N+](C)(C)C [MILTEFOSINE] | 5.49

system: RAW264.7; assay: Cytotoxicity against mouse RAW264.7 cells assessed as inhibition of cell growth incubated for 72 hrs by MTS assay; assay type: functional, cell-based; conditions: RAW264.7, 72 h
In short: (§3)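 Cells in DMEM + 10% heat-inactivated FBS with penicillin/streptomycin at 37 °C, 5% CO2. They were seeded at 1 × 10^4/well and incubated with a concentration series for 72 h at 37 °C. Viability was read by MTS/PMS assay at 490 nm and IC50 derived.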

Compound | pIC50
CCCCCCCCCCCCCCCCOP(=O)([O-])OCC[N+](C)(C)C [MILTEFOSINE] | 5.00
CSc1ccc(OCc2nccn2C)cc1 | < 4.04
Cn1c([N+](=O)[O-])cnc1COc1ccc(S(C)(=O)=O)cc1 [FEXINIDAZOLE SULFONE] | < 4.00

system: not listed separately; assay: Cytotoxicity against mouse L929 cells assessed as inhibition of cell growth incubated for 72 hrs by MTS assay; assay type: toxicity, cell-based; conditions: not given; in short: as §3

Compound | IC50 at 72 h
CCCCCCCCCCCCCCCCOP(=O)([O-])OCC[N+](C)(C)C [MILTEFOSINE] | 81.5 µM
CSc1ccc(OCc2nccn2C)cc1 | > 100 µM
Cn1c([N+](=O)[O-])cnc1COc1ccc(S(C)(=O)=O)cc1 [FEXINIDAZOLE SULFONE] | > 100 µM

system: Leishmania donovani; assay: Antileishmanial activity against miltefosine resistant Leishmania donovani HU3MILR40 amastigotes infected in mouse peritoneal macrophage assessed as inhibition of parasite growth incubated for 72 hrs by giemsa staining based analysis; assay type: functional, organism-based; conditions: not given
In short: (§4)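 Mouse peritoneal macrophages in DMEM + 10% heat-inactivated FBS, penicillin/streptomycin; 1 × 10^5 cells per well on coverslips, adhered overnight at 37 °C, 5% CO2, non-adherent cells washed off. Infected overnight with late-log promastigotes at parasite:macrophage 40:1. Compound exposure 72 h at 37 °C; Giemsa stain, amastigotes per 100 macrophages counted, IC50 derived; means ± SD of 3–4 independent experiments.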

Compound | pIC50
CCCCCCCCCCCCCCCCOP(=O)([O-])OCC[N+](C)(C)C [MILTEFOSINE] | < 4.70

molecular target: Voltage-gated inwardly rectifying potassium channel KCNH2 (Homo sapiens, UniProt Q12809); assay: Inhibition of human ERG stably overexpressed in HEK293 cells incubated for 30 mins by FLIPR assay; assay type: toxicity, cell-based; conditions: human, hek293, 0.5 h; time 30 min
Sequence (Q12809 whole entry): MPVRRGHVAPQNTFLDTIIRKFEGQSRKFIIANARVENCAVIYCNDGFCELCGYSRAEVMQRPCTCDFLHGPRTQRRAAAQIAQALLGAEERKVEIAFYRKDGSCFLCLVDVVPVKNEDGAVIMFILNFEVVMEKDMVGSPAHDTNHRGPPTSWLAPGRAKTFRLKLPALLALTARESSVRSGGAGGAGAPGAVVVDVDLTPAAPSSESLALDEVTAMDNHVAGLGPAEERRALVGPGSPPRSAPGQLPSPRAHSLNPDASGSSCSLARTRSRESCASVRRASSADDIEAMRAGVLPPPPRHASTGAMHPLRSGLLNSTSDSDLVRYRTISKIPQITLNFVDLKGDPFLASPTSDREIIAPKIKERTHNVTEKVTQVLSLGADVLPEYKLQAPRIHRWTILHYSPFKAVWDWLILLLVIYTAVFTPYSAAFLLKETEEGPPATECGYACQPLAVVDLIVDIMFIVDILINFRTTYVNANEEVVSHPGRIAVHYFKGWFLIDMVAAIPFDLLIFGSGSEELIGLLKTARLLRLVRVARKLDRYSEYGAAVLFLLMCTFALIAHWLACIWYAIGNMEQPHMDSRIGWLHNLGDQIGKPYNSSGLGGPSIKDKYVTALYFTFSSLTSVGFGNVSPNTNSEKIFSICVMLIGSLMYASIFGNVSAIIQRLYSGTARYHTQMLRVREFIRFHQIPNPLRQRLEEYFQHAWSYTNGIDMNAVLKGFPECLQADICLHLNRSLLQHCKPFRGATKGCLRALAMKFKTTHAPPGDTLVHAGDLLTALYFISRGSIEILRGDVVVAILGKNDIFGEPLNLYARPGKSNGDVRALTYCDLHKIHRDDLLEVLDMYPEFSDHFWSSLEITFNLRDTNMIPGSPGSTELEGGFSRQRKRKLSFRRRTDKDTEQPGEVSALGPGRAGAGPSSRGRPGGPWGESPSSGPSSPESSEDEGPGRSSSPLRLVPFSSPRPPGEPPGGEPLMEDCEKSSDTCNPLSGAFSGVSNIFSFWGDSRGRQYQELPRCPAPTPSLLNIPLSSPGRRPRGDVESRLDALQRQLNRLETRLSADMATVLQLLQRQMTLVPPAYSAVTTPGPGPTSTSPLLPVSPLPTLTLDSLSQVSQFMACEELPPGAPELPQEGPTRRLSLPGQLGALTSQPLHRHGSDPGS

Compound | IC25
CSc1ccc(OCc2nccn2C)cc1 | 34.5 µM
Cn1c([N+](=O)[O-])cnc1COc1ccc(S(C)(=O)=O)cc1 [FEXINIDAZOLE SULFONE] | 42.2 µM

system: Leishmania amazonensis; assay: Antileishmanial activity against wild type Leishmania amazonensis LV78 amastigotes infected in mouse peritoneal macrophage assessed as inhibition of parasite growth incubated for 72 hrs by giemsa staining based analysis; assay type: functional, organism-based; conditions: not given; in short: as §2

Compound | pIC50
CCCCCCCCCCCCCCCCOP(=O)([O-])OCC[N+](C)(C)C [MILTEFOSINE] | 5.02

system: Leishmania donovani; assay: Antileishmanial activity against wild type Leishmania donovani HU3 promastigotes […] assessed as inhibition of parasite growth incubated for 72 hrs by automatic microtiter plate reader analysis; assay type: functional, organism-based; conditions: not given

Compound | pIC50
CCCCCCCCCCCCCCCCOP(=O)([O-])OCC[N+](C)(C)C [MILTEFOSINE] | 5.16
CSc1ccc(OCc2nccn2C)cc1 | < 4.70
Cn1c([N+](=O)[O-])cnc1COc1ccc(S(C)(=O)=O)cc1 [FEXINIDAZOLE SULFONE] | 5.42

system: Leishmania donovani; assay: Antileishmanial activity against miltefosine resistant Leishmania donovani HU3MILR40 amastigotes infected in mouse peritoneal macrophage assessed as inhibition of parasite growth at 20 uM incubated for 72 hrs by giemsa staining based analysis; assay type: functional, organism-based; conditions: not given
In short: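 Adherent mouse peritoneal macrophages on coverslips infected overnight with late-log HU3MILR40 promastigotes (40 parasites per macrophage), then exposed to compound at a single fixed concentration in DMEM + 10% FBS for 72 h at 37 °C. Giemsa-stained coverslips imaged at 1000×; amastigotes per 100 macrophages counted versus DMSO control; mean ± SD of three independent experiments, Student's t-test.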

Compound | Activity
CCCCCCCCCCCCCCCCOP(=O)([O-])OCC[N+](C)(C)C [MILTEFOSINE] | inactive

molecular target: hERG (KCNH2) (Homo sapiens, UniProt Q12809); assay: Inhibition of human ERG stably overexpressed in HEK293 cells assessed as remaining activity at 25 uM incubated for 30 mins by FLIPR assay; assay type: toxicity, cell-based; conditions: HEK293 cells stably overexpressing hERG, read-out: Activity
In short: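 HEK-293 cells stably expressing hERG, seeded at 60 000/well and grown 24 h. Compounds were added in DMSO (final 0.5%) and incubated 30 min in the dark. After 20 s baseline, Tl+ stimulus (3 mM) was added and fluorescence (ex 485/em 535 nm) recorded for 2.5 min.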

Chain of hERG (KCNH2) (Q12809 whole entry): as above

Compound | activity at 0.5 h, 25 µM
CSc1ccc(OCc2nccn2C)cc1 | 83%

system: not listed separately; assay: Hepatotoxicity against mouse TAMH cells assessed as cell viability at 7.8 to 125 uM incubated for 24 to 48 hrs by MTT assay; assay type: toxicity, cell-based; conditions: dose lower 7.8 µM, time lower 24 hrs, dose upper 125 µM, time upper 48 hrs, read-out: Activity; in short: as §1

Compound | viability at up to 125 µM
CSc1ccc(OCc2nccn2C)cc1 | > 50%
Cn1c([N+](=O)[O-])cnc1COc1ccc(S(C)(=O)=O)cc1 [FEXINIDAZOLE SULFONE] | > 50%

system: Leishmania amazonensis; assay: Antileishmanial activity against wild type Leishmania amazonensis LV78 promastigotes […] assessed as inhibition of parasite growth incubated for 72 hrs by automatic microtiter plate reader analysis; assay type: functional, organism-based; conditions: not given
In short: (§5)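 Promastigotes were grown in Schneider's medium (4 mM glutamine, gentamicin, 10% heat-inactivated FBS, pH 6.9, 27 °C). Cells were seeded at 1.5 × 10^5/well and exposed to a concentration series for 72 h at 27 °C.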

Compound | pIC50
CCCCCCCCCCCCCCCCOP(=O)([O-])OCC[N+](C)(C)C [MILTEFOSINE] | 4.66
CSc1ccc(OCc2nccn2C)cc1 | < 4.70
Cn1c([N+](=O)[O-])cnc1COc1ccc(S(C)(=O)=O)cc1 [FEXINIDAZOLE SULFONE] | 5.03

system: Leishmania braziliensis; assay: Antileishmanial activity against wild type Leishmania braziliensis UA847 promastigotes […] assessed as inhibition of parasite growth incubated for 72 hrs by automatic microtiter plate reader analysis; assay type: functional, organism-based; conditions: not given; in short: as §5

Compound | pIC50
CCCCCCCCCCCCCCCCOP(=O)([O-])OCC[N+](C)(C)C [MILTEFOSINE] | 4.75
CSc1ccc(OCc2nccn2C)cc1 | < 4.70
Cn1c([N+](=O)[O-])cnc1COc1ccc(S(C)(=O)=O)cc1 [FEXINIDAZOLE SULFONE] | 5.23

system: not listed separately; assay: Cytotoxicity against mouse peritoneal macrophage assessed as inhibition of cell growth incubated for 72 hrs by giemsa staining based analysis; assay type: toxicity; conditions: peritoneal macrophages

Compound | IC50 at 72 h
CCCCCCCCCCCCCCCCOP(=O)([O-])OCC[N+](C)(C)C [MILTEFOSINE] | > 40 µM

system: Leishmania major; assay: Antileishmanial activity against wild type Leishmania major FV1 promastigotes […] assessed as inhibition of parasite growth incubated for 72 hrs by automatic microtiter plate reader analysis; assay type: functional, organism-based; conditions: not given; in short: as §5

Compound | pIC50
CCCCCCCCCCCCCCCCOP(=O)([O-])OCC[N+](C)(C)C [MILTEFOSINE] | 5.15
CSc1ccc(OCc2nccn2C)cc1 | < 4.70
Cn1c([N+](=O)[O-])cnc1COc1ccc(S(C)(=O)=O)cc1 [FEXINIDAZOLE SULFONE] | 5.77

system: Leishmania donovani; assay: Antileishmanial activity against wild type Leishmania donovani HU3 amastigotes infected in mouse peritoneal macrophage assessed as inhibition of parasite growth incubated for 72 hrs by giemsa staining based analysis; assay type: functional, organism-based; conditions: not given; in short: as §4

Compound | pIC50
CCCCCCCCCCCCCCCCOP(=O)([O-])OCC[N+](C)(C)C [MILTEFOSINE] | 5.57

system: not listed separately; assay: Hepatotoxicity against human HepG2 cells assessed as cell viability at 125 uM incubated for 48 hrs by MTT assay; assay type: toxicity, cell-based; conditions: hepg2, 48 h, 125 µM
In short: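 HEP-G2 cells in RPMI 1640 + 10% heat-inactivated FBS, penicillin/streptomycin. Seeded at 15 000/well and attached 24 h at 37 °C, 5% CO2. Compounds were serially diluted in DMSO, with 24 or 48 h exposure. MTT (2.5 mg/mL solution) was added for 4 h, formazan dissolved in DMSO and A570 read. Viability was background-corrected against DMSO-treated cell controls; mean ± SD, ≥3 experiments.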

Compound | Activity
Cn1c([N+](=O)[O-])cnc1COc1ccc(S(C)(=O)=O)cc1 [FEXINIDAZOLE SULFONE] | Non-toxic
